Activity calls are given as the source filed them. The rule behind the calls is not given here.
Tests used:
[1] = test system: P388; experiment: Antitumor activity against mouse P388 cells allografted in mouse assessed as host median survival time at 25 mg/kg/day, ip administered as gum acacia suspension on days 1 to 9 relative to control; assay type: functional; details: route intraperitoneal
Method in brief: (§1)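 Tumored mice got the compound intraperitoneally as a gum acacia suspension once daily on days 1-9 (nine injections), with doses in (mg/kg)/day. Read-out was T/C, the median survival time of treated over control animals as a percentage. Dose-response assays were generally run in duplicate, and the highest T/C per assay is reported with its dose.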

[2] = test system: P388; experiment: Antitumor activity against mouse P388 cells allografted in mouse assessed as host median survival time at 12 mg/kg/day, ip administered as gum acacia suspension on days 1 to 9 relative to control; assay type: functional; details: route intraperitoneal; method in brief: as §1
[3] = Octanol-water partition coefficient, log P of the compound by high-performance liquid chromatography; assay type: physicochemical
[4] = test system: P388; experiment: Antitumor activity against mouse P388 cells allografted in mouse assessed as host median survival time at 50 mg/kg/day, ip administered as gum acacia suspension on days 1 to 9 relative to control; assay type: functional; details: route intraperitoneal; method in brief: as §1
[5] = test system: L1210; experiment: Growth inhibition of mouse L1210 cells at 0.14 umol/ml after 23 to 46 hrs by coulter counter analysis; assay type: functional, cell-based
Method in brief: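 L1210 cells grown in RPMI 1630 with 16.7% heat-inactivated fetal calf serum and gentamicin 40 µg/mL. Exponentially growing cells were washed and seeded at 1 × 10^5 cells/mL. Drug was added in Me2SO to a final 1.39 ± 0.17 × 10^-7 mol/mL with continuous exposure at 37 °C. Coulter counts at 23 and 46 h gave percent inhibition versus untreated control.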

[6] = test system: P388; experiment: Antitumor activity against mouse P388 cells allografted in mouse assessed as host median survival time at 6 mg/kg/day, ip administered as gum acacia suspension on days 1 to 9 relative to control; assay type: functional; details: route intraperitoneal; method in brief: as §1
[7] = Antitumor activity against mouse LCC cells allografted in mouse assessed as host median survival time at 6 mg/kg/day, ip administered as gum acacia suspension on days 1 to 9 relative to control; assay type: functional, Lewis lung carcinoma; details: route intraperitoneal; method in brief: as §1
[8] = Antitumor activity against mouse LCC cells allografted in mouse assessed as host median survival time at 50 mg/kg/day, ip administered as gum acacia suspension on days 1 to 9 relative to control; assay type: functional, Lewis lung carcinoma; details: route intraperitoneal; method in brief: as §1
[9] = test system: P388; experiment: Antitumor activity against mouse P388 cells allografted in mouse assessed as host median survival time at 100 mg/kg/day, ip administered as gum acacia suspension on days 1 to 9 relative to control; assay type: functional; details: route intraperitoneal; method in brief: as §1
[10] = Antitumor activity against mouse LCC cells allografted in mouse assessed as host median survival time at 12 mg/kg/day, ip administered as gum acacia suspension on days 1 to 9 relative to control; assay type: functional, Lewis lung carcinoma; details: route intraperitoneal; method in brief: as §1
[11] = Antitumor activity against mouse LCC cells allografted in mouse assessed as host median survival time at 100 mg/kg/day, ip administered as gum acacia suspension on days 1 to 9 relative to control; assay type: functional, Lewis lung carcinoma; details: route intraperitoneal; method in brief: as §1
[12] = Antitumor activity against mouse LCC cells allografted in mouse assessed as host median survival time at 25 mg/kg/day, ip administered as gum acacia suspension on days 1 to 9 relative to control; assay type: functional, Lewis lung carcinoma; details: route intraperitoneal; method in brief: as §1
[13] = Antitumor activity against mouse LCC cells allografted in mouse assessed as host median survival time at 200 mg/kg/day, ip administered as gum acacia suspension on days 1 to 9 relative to control; assay type: functional, Lewis lung carcinoma; details: route intraperitoneal; method in brief: as §1
[14] = Antitumor activity against mouse LCC cells allografted in mouse assessed as host median survival time at 3 mg/kg/day, ip administered as gum acacia suspension on days 1 to 9 relative to control; assay type: functional, Lewis lung carcinoma; details: route intraperitoneal; method in brief: as §1
[15] = test system: P388; experiment: Antitumor activity against mouse P388 cells allografted in mouse assessed as host median survival time at 200 mg/kg/day, ip administered as gum acacia suspension on days 1 to 9 relative to control; assay type: functional; details: route intraperitoneal; method in brief: as §1
[16] = Antineoplastic activity against mouse LCC cells allografted in mouse assessed as increase in host life span at 20 to 200 mg/kg relative to control; assay type: functional, Lewis lung carcinoma; details: dose mg/kg 20-200
[17] = Solubility of the compound in water at 25 degC measured per 100 ml; assay type: physicochemical; details: buffer
[18] = Solubility of the compound in ethanol at 25 degC measured per 100 ml; assay type: physicochemical

CC(=O)c1c(O[C@@H]2O[C@H](CO)[C@@H](O)[C@H](O)[C@H]2O)c(C)c(O)c2c1OC1=CC(=O)/C(=C(/C)N)C(=O)C12C (some centres not stated)
T/C [1]: 108% | T/C [2]: 104%

CC(=O)C1=C(O)C=C2Oc3c(C(C)=O)c(O[C@@H]4O[C@H](CO)[C@@H](O)[C@H](O)[C@H]4O)c(C)c(O)c3C2(C)C1=O (some centres not stated)
logP [3]: 0.56 | T/C [1]: 102% | T/C [4]: 108%

CC(=O)c1c(O)c(C)c(O)c2c1OC1=CC(=O)/C(=C(\C)N)C(=O)C12C (configuration not stated)
growth inhibition (GI) [5]: Active | T/C [6]: 107% | logP [3]: 3.2 | T/C [7]: 110% | T/C [8]: 111%

CC(=O)c1c(O)c(C)c(O)c2c1OC1=CC(=O)c3c(C)noc3C12C (configuration not stated)
growth inhibition (GI) [5]: Active | T/C [9]: 114% | T/C [10]: 117% | T/C [7]: 112%

C=C1c2c(O)c(C)c(O)c(C(C)=O)c2OC12C=C(C(=O)O)C(=O)C2 (configuration not stated)
logP [3]: 1.3 | T/C [1]: 108% | T/C [11]: 109% | T/C [2]: 112% | T/C [8]: 127%

CC(=O)C1=C(O)CC2Oc3c(C(C)=O)c(O)c(C)c(O)c3C2(C)C1=O (configuration not stated)
growth inhibition (GI) [5]: Active | logP [3]: 2.4 | T/C [1]: 118% | T/C [9]: 128% | T/C [10]: 107% | T/C [8]: 107%

COC12CC(O)=C(C(C)=O)C(=O)C1(C)c1c(O)c(C)c(O)c(C(C)=O)c1O2 (mixture of isomers)
growth inhibition (GI) [5]: Active | logP [3]: 2.3 | T/C [1]: 128% | T/C [12]: 122% | T/C [4]: 122% | T/C [8]: 106%

CC(=O)c1c(O)c(C)c(O)c2c1OC1=Cc3c(c(C)nn3C)C(=O)C12C (configuration not stated)
growth inhibition (GI) [5]: Active | logP [3]: 2.8 | T/C [10]: 103% | T/C [4]: 118% | T/C [13]: 112%

CC(=O)Oc1c(C)c(OC(C)=O)c2c(c1C(C)=O)OC1CC(=O)C(C(C)=O)=C(O)C21C (mixture of isomers)
growth inhibition (GI) [5]: Active | logP [3]: 2.3 | T/C [1]: 108% | T/C [14]: 104% | T/C [4]: 112% | T/C [8]: 114%

CC(=O)Oc1c(C)c(OC(C)=O)c2c(c1C(C)=O)OC1=CC(O)=C(C(C)=O)C(=O)C12C (configuration not stated)
growth inhibition (GI) [5]: Active | T/C [6]: 115% | logP [3]: 2.5 | T/C [10]: 117% | T/C [7]: 111% | T/C [15]: 144%

CC(=O)C1=C(O)C=C2Oc3c(C(C)=O)c(O)c(C)c(O)c3[C@]2(C)C1=O [(-)-USNIC ACID]
Activity [16]: 35% | growth inhibition (GI) [5]: Active | logP [3]: 2.88 | T/C [9]: 141% | solubility [17]: < 10 mg | solubility [18]: 20 mg

CC(=O)c1c(O)c(C)c(O)c2c1OC1=Cc3onc(C)c3C(=O)C12C (configuration not stated)
T/C [9]: 104% | T/C [8]: 111%

CC(=O)Oc1c(C)c(O)c(C(C)=O)c2c1C1(C)C(=O)C(C(C)=O)=C(O)C=C1O2 (configuration not stated)
growth inhibition (GI) [5]: Active | logP [3]: 2.7 | T/C [12]: 118% | T/C [8]: 112% | T/C [15]: 113%

CC(=O)c1c(O)c(C)c(O)c2c1OC1=Cc3c(c(C)nn3-c3ccccc3)C(=O)C12C (configuration not stated)
growth inhibition (GI) [5]: Active | T/C [6]: 122% | logP [3]: 3.2 | T/C [11]: 108% | T/C [12]: 111% | T/C [15]: 110%

COC12CC(O)=C(C(C)=O)C(=O)C1(C)c1c(OC(C)=O)c(C)c(O)c(C(C)=O)c1O2 (mixture of isomers)
growth inhibition (GI) [5]: Active | logP [3]: 2.6 | T/C [1]: 106% | T/C [9]: 124% | T/C [8]: 108%

Reference: ChEMBL document CHEMBL3244360, “Usnic acid derivatives as potential antineoplastic agents” (J Med Chem, 1979)
